≈ marks a conversion by molar mass, not a printed value.
test system: Escherichia coli; assay: Antibacterial activity against 1 x 10^4 cfu/mL Escherichia coli ATCC 11303 after 24 hrs by NCCLS M7-A6 microtiter broth dilution method; format: functional; conditions: ATCC 11303, 24 h

Structure (SMILES) | MIC80
COc1ccc(-c2oc3ccc(C)cc3c2C(=O)c2cc(OC)cc(OC)c2)cc1 | > 200 µg/mL
COc1ccc(C(=O)c2c(-c3ccc(OC)cc3)oc3ccc(C)cc23)cc1 | > 200 µg/mL
COc1ccc(-c2oc3ccc(C)cc3c2C(=O)c2cccc(OC)c2OC)cc1 | > 200 µg/mL
COc1ccc(-c2oc3ccc(C)cc3c2C(=O)c2cc(OC)c(OC)c(OC)c2)cc1 | > 200 µg/mL
COc1ccc(-c2oc3ccc(C)cc3c2C(=O)c2ccc(Cl)cc2)cc1 | > 200 µg/mL
COc1ccc(-c2oc3ccc(C)cc3c2C(=O)c2cc(Cl)cc(Cl)c2)cc1 | > 200 µg/mL
COc1ccc(-c2oc3ccc(C)cc3c2C(=O)c2cc(F)c(F)cc2Br)cc1 | > 200 µg/mL
COc1ccc(-c2oc3ccc(C)cc3c2C(=O)c2ccccc2Br)cc1 | > 200 µg/mL
COc1ccc(-c2oc3ccc(C)cc3c2C(=O)c2ccc(O)cc2)cc1 | 0.78 µg/mL (≈ 2.18 µM)
COc1ccc(-c2oc3ccc(C)cc3c2C(=O)c2ccc(O)c(C)c2)cc1 | 0.78 µg/mL (≈ 2.09 µM)
COc1ccc(-c2oc3ccc(C)cc3c2C(=O)c2cc(O)cc(OC)c2)cc1 | 0.78 µg/mL (≈ 2.01 µM)
COc1ccc(-c2oc3ccc(C)cc3c2C(=O)c2cccc(OC)c2O)cc1 | > 200 µg/mL
COc1ccc(-c2oc3ccc(C)cc3c2C(=O)c2ccc(O)c(I)c2)cc1 | 3.12 µg/mL (≈ 6.44 µM)
CO/N=C(\C(=O)N[C@@H]1C(=O)N2C(C(=O)O)=C(COC(C)=O)CS[C@H]12)c1csc(N)n1 [CEFOTAXIME] | > 200 µg/mL
CC(C)(O/N=C(\C(=O)N[C@@H]1C(=O)N2C(C(=O)[O-])=C(C[n+]3ccccc3)CS[C@H]12)c1csc(N)n1)C(=O)O [CEFTAZIDIME] | > 200 µg/mL
CC1(C)S[C@@H]2[C@H](NC(=O)Cc3ccccc3)C(=O)N2[C@H]1C(=O)[O-].[Na+] [PENICILLIN G SODIUM] | 0.78 µg/mL
Oc1ccc(/C=C/c2cc(O)cc(O)c2)cc1 [RESVERATROL] | 25 µg/mL (≈ 110 µM)

test system: Staphylococcus aureus; assay: Antibacterial activity against 1 x 10^4 cfu/mL Staphylococcus aureus ATCC 29213 after 24 hrs by NCCLS M7-A6 microtiter broth dilution method; format: functional; conditions: ATCC 29213, 24 h

Structure (SMILES) | MIC80
COc1ccc(-c2oc3ccc(C)cc3c2C(=O)c2cc(OC)cc(OC)c2)cc1 | > 200 µg/mL
COc1ccc(C(=O)c2c(-c3ccc(OC)cc3)oc3ccc(C)cc23)cc1 | > 200 µg/mL
COc1ccc(-c2oc3ccc(C)cc3c2C(=O)c2cccc(OC)c2OC)cc1 | > 200 µg/mL
COc1ccc(-c2oc3ccc(C)cc3c2C(=O)c2cc(OC)c(OC)c(OC)c2)cc1 | > 200 µg/mL
COc1ccc(-c2oc3ccc(C)cc3c2C(=O)c2ccc(Cl)cc2)cc1 | > 200 µg/mL
COc1ccc(-c2oc3ccc(C)cc3c2C(=O)c2cc(Cl)cc(Cl)c2)cc1 | > 200 µg/mL
COc1ccc(-c2oc3ccc(C)cc3c2C(=O)c2cc(F)c(F)cc2Br)cc1 | > 200 µg/mL
COc1ccc(-c2oc3ccc(C)cc3c2C(=O)c2ccccc2Br)cc1 | > 200 µg/mL
COc1ccc(-c2oc3ccc(C)cc3c2C(=O)c2ccc(O)cc2)cc1 | < 0.39 µg/mL
COc1ccc(-c2oc3ccc(C)cc3c2C(=O)c2ccc(O)c(C)c2)cc1 | 0.78 µg/mL (≈ 2.09 µM)
COc1ccc(-c2oc3ccc(C)cc3c2C(=O)c2cc(O)cc(OC)c2)cc1 | < 0.39 µg/mL
COc1ccc(-c2oc3ccc(C)cc3c2C(=O)c2cccc(OC)c2O)cc1 | > 200 µg/mL
COc1ccc(-c2oc3ccc(C)cc3c2C(=O)c2ccc(O)c(I)c2)cc1 | 0.78 µg/mL (≈ 1.61 µM)
CO/N=C(\C(=O)N[C@@H]1C(=O)N2C(C(=O)O)=C(COC(C)=O)CS[C@H]12)c1csc(N)n1 [CEFOTAXIME] | 3.12 µg/mL (≈ 6.85 µM)
CC(C)(O/N=C(\C(=O)N[C@@H]1C(=O)N2C(C(=O)[O-])=C(C[n+]3ccccc3)CS[C@H]12)c1csc(N)n1)C(=O)O [CEFTAZIDIME] | 0.78 µg/mL (≈ 1.43 µM)
CC1(C)S[C@@H]2[C@H](NC(=O)Cc3ccccc3)C(=O)N2[C@H]1C(=O)[O-].[Na+] [PENICILLIN G SODIUM] | 3.12 µg/mL
Oc1ccc(/C=C/c2cc(O)cc(O)c2)cc1 [RESVERATROL] | 25 µg/mL (≈ 110 µM)

test system: Staphylococcus aureus; assay: Antibacterial activity against 1 x 10^4 cfu/mL methicillin-resistant Staphylococcus aureus ATCC 700699 after 24 hrs by NCCLS M7-A6 microtiter broth dilution method; format: functional; conditions: ATCC 700699, 24 h
How it was run: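 Bacteria pre-cultured in LB broth 24 h at 37 °C. Colonies suspended in sterile saline and adjusted to 0.5 McFarland (625 nm, 1–2 × 10⁸ cfu/mL), then diluted 1:10,000 in LB. Compounds from a 4 mg/mL DMSO stock were two-fold serially diluted across a 96-well plate, 200 down to 0.39 µg/mL. MIC80 was the lowest concentration preventing visible growth (>80% inhibition).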

Structure (SMILES) | MIC80
COc1ccc(-c2oc3ccc(C)cc3c2C(=O)c2cc(OC)cc(OC)c2)cc1 | > 200 µg/mL
COc1ccc(C(=O)c2c(-c3ccc(OC)cc3)oc3ccc(C)cc23)cc1 | > 200 µg/mL
COc1ccc(-c2oc3ccc(C)cc3c2C(=O)c2cccc(OC)c2OC)cc1 | > 200 µg/mL
COc1ccc(-c2oc3ccc(C)cc3c2C(=O)c2cc(OC)c(OC)c(OC)c2)cc1 | > 200 µg/mL
COc1ccc(-c2oc3ccc(C)cc3c2C(=O)c2ccc(Cl)cc2)cc1 | > 200 µg/mL
COc1ccc(-c2oc3ccc(C)cc3c2C(=O)c2cc(Cl)cc(Cl)c2)cc1 | > 200 µg/mL
COc1ccc(-c2oc3ccc(C)cc3c2C(=O)c2cc(F)c(F)cc2Br)cc1 | > 200 µg/mL
COc1ccc(-c2oc3ccc(C)cc3c2C(=O)c2ccccc2Br)cc1 | > 200 µg/mL
COc1ccc(-c2oc3ccc(C)cc3c2C(=O)c2ccc(O)cc2)cc1 | 0.78 µg/mL (≈ 2.18 µM)
COc1ccc(-c2oc3ccc(C)cc3c2C(=O)c2ccc(O)c(C)c2)cc1 | 0.78 µg/mL (≈ 2.09 µM)
COc1ccc(-c2oc3ccc(C)cc3c2C(=O)c2cc(O)cc(OC)c2)cc1 | 0.78 µg/mL (≈ 2.01 µM)
COc1ccc(-c2oc3ccc(C)cc3c2C(=O)c2cccc(OC)c2O)cc1 | > 200 µg/mL
COc1ccc(-c2oc3ccc(C)cc3c2C(=O)c2ccc(O)c(I)c2)cc1 | 0.78 µg/mL (≈ 1.61 µM)
CO/N=C(\C(=O)N[C@@H]1C(=O)N2C(C(=O)O)=C(COC(C)=O)CS[C@H]12)c1csc(N)n1 [CEFOTAXIME] | 3.12 µg/mL (≈ 6.85 µM)
CC(C)(O/N=C(\C(=O)N[C@@H]1C(=O)N2C(C(=O)[O-])=C(C[n+]3ccccc3)CS[C@H]12)c1csc(N)n1)C(=O)O [CEFTAZIDIME] | 12.5 µg/mL (≈ 22.9 µM)
CC1(C)S[C@@H]2[C@H](NC(=O)Cc3ccccc3)C(=O)N2[C@H]1C(=O)[O-].[Na+] [PENICILLIN G SODIUM] | 3.12 µg/mL
Oc1ccc(/C=C/c2cc(O)cc(O)c2)cc1 [RESVERATROL] | 25 µg/mL (≈ 110 µM)

test system: Bacillus subtilis; assay: Antibacterial activity against 1 x 10^4 cfu/mL Bacillus subtilis ATCC 33712 after 24 hrs by NCCLS M7-A6 microtiter broth dilution method; format: functional; conditions: ATCC 33712, 24 h

Structure (SMILES) | MIC80
COc1ccc(-c2oc3ccc(C)cc3c2C(=O)c2cc(OC)cc(OC)c2)cc1 | > 200 µg/mL
COc1ccc(C(=O)c2c(-c3ccc(OC)cc3)oc3ccc(C)cc23)cc1 | > 200 µg/mL
COc1ccc(-c2oc3ccc(C)cc3c2C(=O)c2cccc(OC)c2OC)cc1 | > 200 µg/mL
COc1ccc(-c2oc3ccc(C)cc3c2C(=O)c2cc(OC)c(OC)c(OC)c2)cc1 | > 200 µg/mL
COc1ccc(-c2oc3ccc(C)cc3c2C(=O)c2ccc(Cl)cc2)cc1 | > 200 µg/mL
COc1ccc(-c2oc3ccc(C)cc3c2C(=O)c2cc(Cl)cc(Cl)c2)cc1 | > 200 µg/mL
COc1ccc(-c2oc3ccc(C)cc3c2C(=O)c2cc(F)c(F)cc2Br)cc1 | > 200 µg/mL
COc1ccc(-c2oc3ccc(C)cc3c2C(=O)c2ccccc2Br)cc1 | 0.78 µg/mL (≈ 1.85 µM)
COc1ccc(-c2oc3ccc(C)cc3c2C(=O)c2ccc(O)cc2)cc1 | 0.78 µg/mL (≈ 2.18 µM)
COc1ccc(-c2oc3ccc(C)cc3c2C(=O)c2ccc(O)c(C)c2)cc1 | 1.56 µg/mL (≈ 4.19 µM)
COc1ccc(-c2oc3ccc(C)cc3c2C(=O)c2cc(O)cc(OC)c2)cc1 | 0.78 µg/mL (≈ 2.01 µM)
COc1ccc(-c2oc3ccc(C)cc3c2C(=O)c2cccc(OC)c2O)cc1 | > 200 µg/mL
COc1ccc(-c2oc3ccc(C)cc3c2C(=O)c2ccc(O)c(I)c2)cc1 | 1.56 µg/mL (≈ 3.22 µM)
CO/N=C(\C(=O)N[C@@H]1C(=O)N2C(C(=O)O)=C(COC(C)=O)CS[C@H]12)c1csc(N)n1 [CEFOTAXIME] | 0.78 µg/mL (≈ 1.71 µM)
CC(C)(O/N=C(\C(=O)N[C@@H]1C(=O)N2C(C(=O)[O-])=C(C[n+]3ccccc3)CS[C@H]12)c1csc(N)n1)C(=O)O [CEFTAZIDIME] | 6.25 µg/mL (≈ 11.4 µM)
CC1(C)S[C@@H]2[C@H](NC(=O)Cc3ccccc3)C(=O)N2[C@H]1C(=O)[O-].[Na+] [PENICILLIN G SODIUM] | < 0.39 µg/mL
Oc1ccc(/C=C/c2cc(O)cc(O)c2)cc1 [RESVERATROL] | 25 µg/mL (≈ 110 µM)

test system: Candida albicans; assay: microbe, parasite or virus in culture; format: functional; conditions: ATCC 6258, 48 h

Structure (SMILES) | MIC80
COc1ccc(-c2oc3ccc(C)cc3c2C(=O)c2cc(OC)cc(OC)c2)cc1 | > 200 µg/mL
COc1ccc(C(=O)c2c(-c3ccc(OC)cc3)oc3ccc(C)cc23)cc1 | > 200 µg/mL
COc1ccc(-c2oc3ccc(C)cc3c2C(=O)c2cccc(OC)c2OC)cc1 | > 200 µg/mL
COc1ccc(-c2oc3ccc(C)cc3c2C(=O)c2cc(OC)c(OC)c(OC)c2)cc1 | > 200 µg/mL
COc1ccc(-c2oc3ccc(C)cc3c2C(=O)c2ccc(Cl)cc2)cc1 | > 200 µg/mL
COc1ccc(-c2oc3ccc(C)cc3c2C(=O)c2cc(Cl)cc(Cl)c2)cc1 | > 200 µg/mL
COc1ccc(-c2oc3ccc(C)cc3c2C(=O)c2cc(F)c(F)cc2Br)cc1 | > 200 µg/mL
COc1ccc(-c2oc3ccc(C)cc3c2C(=O)c2ccccc2Br)cc1 | > 200 µg/mL
COc1ccc(-c2oc3ccc(C)cc3c2C(=O)c2ccc(O)cc2)cc1 | > 200 µg/mL
COc1ccc(-c2oc3ccc(C)cc3c2C(=O)c2ccc(O)c(C)c2)cc1 | > 200 µg/mL
COc1ccc(-c2oc3ccc(C)cc3c2C(=O)c2cc(O)cc(OC)c2)cc1 | > 200 µg/mL
COc1ccc(-c2oc3ccc(C)cc3c2C(=O)c2cccc(OC)c2O)cc1 | > 200 µg/mL
COc1ccc(-c2oc3ccc(C)cc3c2C(=O)c2ccc(O)c(I)c2)cc1 | > 200 µg/mL
CC(=O)N1CCN(c2ccc(OCC3COC(Cn4ccnc4)(c4ccc(Cl)cc4Cl)O3)cc2)CC1 (centres undefined) [KETOCONAZOLE] | < 0.39 µg/mL
Clc1ccc(COC(Cn2ccnc2)c2ccc(Cl)cc2Cl)c(Cl)c1.O=[N+]([O-])O (centres undefined) [MICONAZOLE NITRATE] | < 0.39 µg/mL
Oc1ccc(/C=C/c2cc(O)cc(O)c2)cc1 [RESVERATROL] | > 200 µg/mL

Source: ChEMBL document CHEMBL1806457, “Synthesis and antimicrobial evaluation of new benzofuran derivatives” (2011)
